{
  "source": "paper PMC3016151",
  "about": "(Investigational New Drugs, 2009)",
  "key": {"[1]": {"experiment": "Pharmacokinetics of telatinib in phase I patients", "format": "in vivo, human", "details": "for Dose normalized AUC, mean: cycle 1 day 14, 150 mg tablets"}, "[2]": {"test_system": "patients with advanced or metastatic solid tumors", "experiment": "Telatinib-induced toxicity in phase I patients", "format": "in vivo, human", "in_short": "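Patients with advanced or metastatic solid tumours (ECOG ≤2) took test compound orally, od or bid, continuously (20 mg od to 1,500 mg bid). Adverse events were graded by NCI-CTC v3.0 over all treatment cycles. KDR and FLT4 SNPs were TaqMan-genotyped on a dynamic array using DNA from residual frozen blood. Toxicity was compared by two-sided chi-square (3×2 genotype; 2×2 carrier vs noncarrier).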"}, "[3]": {"details": "phase I and pharmacological study; cited from earlier work"}, "[4]": {"test_system": "adenosine triphosphate binding cassette (ABC) B1 (ABCB1) transporter", "details": "in vitro studies; data on file at Bayer Pharmaceuticals Corporation; cited from earlier work"}, "[5]": {"details": "all treatment cycles, 33 patients, all dose levels"}},
  "data": [
    {"smiles": "CNC(=O)c1cc(COc2nnc(Nc3ccc(Cl)cc3)c3ccoc23)ccn1", "note": "[telatinib, Telatinib]", "values": [
      {"measurement": "Dose normalized AUC, mean", "setting": "[1]; ABCB1 1236C>T genotype CC, n=9", "result": 7.84},
      {"measurement": "Dose normalized AUC, mean", "setting": "[1]; ABCB1 1236C>T genotype CT, n=15", "result": 11.60},
      {"measurement": "Dose normalized AUC, mean", "setting": "[1]; ABCB1 1236C>T genotype TT, n=5", "result": 4.82},
      {"measurement": "Dose normalized AUC, mean", "setting": "[1]; ABCB1 2677G>A/T genotype GG, n=9", "result": 7.84},
      {"measurement": "Dose normalized AUC, mean", "setting": "[1]; ABCB1 2677G>A/T genotype TG, n=15", "result": 11.60},
      {"measurement": "Dose normalized AUC, mean", "setting": "[1]; ABCB1 2677G>A/T genotype TT, n=5", "result": 4.82},
      {"measurement": "Dose normalized AUC, mean", "setting": "[1]; ABCB1 3435C>T genotype CC, n=7", "result": 7.30},
      {"measurement": "Dose normalized AUC, mean", "setting": "[1]; ABCB1 3435C>T genotype CT, n=16", "result": 11.10},
      {"measurement": "Dose normalized AUC, mean", "setting": "[1]; ABCB1 3435C>T genotype TT, n=6", "result": 6.65},
      {"measurement": "Dose normalized AUC, mean", "setting": "[1]; ABCB1 -129T>C genotype CC, n=1", "result": 11.79},
      {"measurement": "Dose normalized AUC, mean", "setting": "[1]; ABCB1 -129T>C genotype TC, n=2", "result": 15.65},
      {"measurement": "Dose normalized AUC, mean", "setting": "[1]; ABCB1 -129T>C genotype TT, n=26", "result": 8.67},
      {"measurement": "Dose normalized AUC, mean", "setting": "[1]; ABCC1 825T>C genotype TC, n=11", "result": 10.90},
      {"measurement": "Dose normalized AUC, mean", "setting": "[1]; ABCC1 825T>C genotype TT, n=18", "result": 8.26},
      {"measurement": "Dose normalized AUC, mean", "setting": "[1]; ABCC1 1062T>C genotype CC, n=2", "result": 13.45},
      {"measurement": "Dose normalized AUC, mean", "setting": "[1]; ABCC1 1062T>C genotype TC, n=10", "result": 9.95},
      {"measurement": "Dose normalized AUC, mean", "setting": "[1]; ABCC1 1062T>C genotype TT, n=17", "result": 8.36},
      {"measurement": "Dose normalized AUC, mean", "setting": "[1]; ABCC1 2012G>T genotype GG, n=24", "result": 8.80},
      {"measurement": "Dose normalized AUC, mean", "setting": "[1]; ABCC1 2012G>T genotype GT, n=4", "result": 13.46},
      {"measurement": "Dose normalized AUC, mean", "setting": "[1]; ABCC1 2012G>T genotype TT, n=1", "result": 3.63},
      {"measurement": "Dose normalized AUC, mean", "setting": "[1]; ABCC1 rs129081 genotype CC, n=5", "result": 10.22},
      {"measurement": "Dose normalized AUC, mean", "setting": "[1]; ABCC1 rs129081 genotype GC, n=15", "result": 10.44},
      {"measurement": "Dose normalized AUC, mean", "setting": "[1]; ABCC1 rs129081 genotype GG, n=9", "result": 6.77},
      {"measurement": "Dose normalized AUC, mean", "setting": "[1]; ABCG2 346G>A genotype AG, n=4", "result": 6.00},
      {"measurement": "Dose normalized AUC, mean", "setting": "[1]; ABCG2 346G>A genotype GG, n=25", "result": 9.78},
      {"measurement": "Dose normalized AUC, mean", "setting": "[1]; ABCG2 421C>A genotype CA, n=6", "result": 10.48},
      {"measurement": "Dose normalized AUC, mean", "setting": "[1]; ABCG2 421C>A genotype CC, n=23", "result": 8.95},
      {"measurement": "Dose normalized AUC(0–12), mean (range)", "setting": "[1]; oral, cycle 1 day 14 (steady-state), AUC(0–12)/actual dose", "result": "9.26 (0.98–34.60) µg.hr/L per mg of dose"},
      {"measurement": "Grade 3–4 toxicity, number of patients", "setting": "[2]; 33 patients", "result": 3, "unit": "patients"},
      {"measurement": "Hypertension (most frequently observed side-effect), number of patients", "setting": "[2]; 33 patients, unrelated to dose", "result": 7, "unit": "n"},
      {"measurement": "Toxicity: any toxicity grade 1–4 all cycles, No (number of patients)", "setting": "[2]; FLT4 1480A>G genotype AA", "result": 7},
      {"measurement": "Toxicity: any toxicity grade 1–4 all cycles, Yes (number of patients)", "setting": "[2]; FLT4 1480A>G genotype AA", "result": 20},
      {"measurement": "Toxicity: any toxicity grade 1–4 all cycles, No (number of patients)", "setting": "[2]; FLT4 1480A>G genotype AG", "result": 3},
      {"measurement": "Toxicity: any toxicity grade 1–4 all cycles, Yes (number of patients)", "setting": "[2]; FLT4 1480A>G genotype AG", "result": 3},
      {"measurement": "Toxicity: any toxicity grade 1–4 all cycles, No (number of patients)", "setting": "[2]; FLT4 2670C>G genotype CC", "result": 6},
      {"measurement": "Toxicity: any toxicity grade 1–4 all cycles, Yes (number of patients)", "setting": "[2]; FLT4 2670C>G genotype CC", "result": 11},
      {"measurement": "Toxicity: any toxicity grade 1–4 all cycles, No (number of patients)", "setting": "[2]; FLT4 2670C>G genotype CG", "result": 3},
      {"measurement": "Toxicity: any toxicity grade 1–4 all cycles, Yes (number of patients)", "setting": "[2]; FLT4 2670C>G genotype CG", "result": 9},
      {"measurement": "Toxicity: any toxicity grade 1–4 all cycles, No (number of patients)", "setting": "[2]; FLT4 2670C>G genotype GG", "result": 1},
      {"measurement": "Toxicity: any toxicity grade 1–4 all cycles, Yes (number of patients)", "setting": "[2]; FLT4 2670C>G genotype GG", "result": 3},
      {"measurement": "Toxicity: any toxicity grade 1–4 all cycles, No (number of patients)", "setting": "[2]; KDR 1192G>A genotype CC", "result": 5},
      {"measurement": "Toxicity: any toxicity grade 1–4 all cycles, Yes (number of patients)", "setting": "[2]; KDR 1192G>A genotype CC", "result": 19},
      {"measurement": "Toxicity: any toxicity grade 1–4 all cycles, No (number of patients)", "setting": "[2]; KDR 1192G>A genotype TC", "result": 4},
      {"measurement": "Toxicity: any toxicity grade 1–4 all cycles, Yes (number of patients)", "setting": "[2]; KDR 1192G>A genotype TC", "result": 4},
      {"measurement": "Toxicity: any toxicity grade 1–4 all cycles, No (number of patients)", "setting": "[2]; KDR 1192G>A genotype TT", "result": 1},
      {"measurement": "Toxicity: any toxicity grade 1–4 all cycles, Yes (number of patients)", "setting": "[2]; KDR 1192G>A genotype TT", "result": 0},
      {"measurement": "Toxicity: any toxicity grade 1–4 all cycles, No (number of patients)", "setting": "[2]; KDR 1719A>T genotype AA", "result": 1},
      {"measurement": "Toxicity: any toxicity grade 1–4 all cycles, Yes (number of patients)", "setting": "[2]; KDR 1719A>T genotype AA", "result": 1},
      {"measurement": "Toxicity: any toxicity grade 1–4 all cycles, No (number of patients)", "setting": "[2]; KDR 1719A>T genotype TA", "result": 4},
      {"measurement": "Toxicity: any toxicity grade 1–4 all cycles, Yes (number of patients)", "setting": "[2]; KDR 1719A>T genotype TA", "result": 9},
      {"measurement": "Toxicity: any toxicity grade 1–4 all cycles, No (number of patients)", "setting": "[2]; KDR 1719A>T genotype TT", "result": 5},
      {"measurement": "Toxicity: any toxicity grade 1–4 all cycles, Yes (number of patients)", "setting": "[2]; KDR 1719A>T genotype TT", "result": 13},
      {"measurement": "Toxicity: any toxicity grade 1–4 all cycles, No (number of patients)", "setting": "[2]; KDR -604T>C genotype CC", "result": 3},
      {"measurement": "Toxicity: any toxicity grade 1–4 all cycles, Yes (number of patients)", "setting": "[2]; KDR -604T>C genotype CC", "result": 7},
      {"measurement": "Toxicity: any toxicity grade 1–4 all cycles, No (number of patients)", "setting": "[2]; KDR -604T>C genotype CT", "result": 5},
      {"measurement": "Toxicity: any toxicity grade 1–4 all cycles, Yes (number of patients)", "setting": "[2]; KDR -604T>C genotype CT", "result": 13},
      {"measurement": "Toxicity: any toxicity grade 1–4 all cycles, No (number of patients)", "setting": "[2]; KDR -604T>C genotype TT", "result": 2},
      {"measurement": "Toxicity: any toxicity grade 1–4 all cycles, Yes (number of patients)", "setting": "[2]; KDR -604T>C genotype TT", "result": 3},
      {"measurement": "Any toxicity grade 1–4, patients", "setting": "[2]; [5]", "result": "23 (70) n (%)"},
      {"measurement": "Any toxicity grade 3 or 4, patients", "setting": "[2]; [5]", "result": "3 (9) n (%)"},
      {"measurement": "Hypertension grade 1–4, patients", "setting": "[2]; [5]", "result": "7 (21) n (%)"},
      {"measurement": "Hypertension grade 3 or 4, patients", "setting": "[2]; [5]", "result": "2 (6) n (%)"},
      {"measurement": "any grade 1–4 toxicity, number of patients", "setting": "[2]; during all treatment cycles", "result": "23 out of 33 patients"},
      {"measurement": "any grade 1–4 toxicity, share of patients", "setting": "[2]; during all treatment cycles, 33 patients", "result": 70, "unit": "%"},
      {"measurement": "AUC(0–12) interpatient variability, % coefficient of variation", "setting": "[3]", "result": "20–150%"},
      {"measurement": "Cmax interpatient variability, % coefficient of variation", "setting": "[3]", "result": "20–150%"},
      {"measurement": "dose proportionality of pharmacokinetics", "setting": "[3]", "result": "dose proportional"},
      {"measurement": "substrate of the ABCB1 transporter", "setting": "[4]", "result": "weak substrate"}
    ]}
  ]
}
